Results taken from the EternaBench riboswitch data.

Tested on: MS2 coat protein
Experiment: apparent Kd, MS2 coat protein; higher = weaker binding; RNA-MaP array
How it was run: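 Apparent Kd values come from the median of binding-curve fits to single clusters. To obtain them, designed RNAs transcribed on an Illumina sequencing chip from sequenced DNA templates were incubated at room temperature with fluorescently labeled MS2 coat protein at 1.5 nM to 3 μM, with or without input ligand, for 0.8–1.5 h at the lowest and 10–20 min at the highest concentrations. Designs measured on fewer than 10 clusters were excluded.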

[1] = designed as: ON switch for flavin mononucleotide, no ligand
[2] = ligand present: flavin mononucleotide, designed as: ON switch for flavin mononucleotide
[3] = designed as: OFF switch for flavin mononucleotide, no ligand
[4] = ligand present: flavin mononucleotide, designed as: OFF switch for flavin mononucleotide
[5] = designed as: OFF switch for tryptophan, no ligand
[6] = ligand present: tryptophan, designed as: OFF switch for tryptophan
[7] = designed as: ON switch for tryptophan, no ligand
[8] = ligand present: tryptophan, designed as: ON switch for tryptophan

GAGCGACUAUGAGAUUGGACAUGAGGAUCACCCAUGUGAGACAGAAGGGCCUUGGCGCCCGUGAGGCAGGAUAUGUACCAAGCA
apparent Kd [1]: 0.0274 µM | apparent Kd [2]: 0.0196 µM

UUACCAGCAGGAUAUUCAUCUGUUAACAUGAGGAUCACCCAUGUCUCGUGAUCGAACUAGGAAGAAGGGCUUAUAC
apparent Kd [3]: 0.0744 µM | apparent Kd [4]: 0.0773 µM

UCUAUUAACUAAGGAUAUAGAACAGGCCGGAUUUUGUUGCGUCUGACAUGAGGAUCACCCAUGUUCUAGAAGGUAGACUGCUGC
apparent Kd [3]: 0.0133 µM | apparent Kd [4]: 0.0117 µM

GACAGGAAAGGAUAUACAAAAUAGAUCAAACGCACACAAAGACAUGAGGAUCACCCAUGUAGAAGGUACUGACA
apparent Kd [3]: 0.0113 µM | apparent Kd [4]: 0.00976 µM

UCGACAUGAGGAUCACCCAUGUGCCUCGGAUGUCGUUAGAGUGAGGAUAUGUCACACCAAAACGUACAGAAGGCACUUAUUAGA
apparent Kd [3]: 0.296 µM | apparent Kd [4]: 0.267 µM

AAUAGAGCACUAGGAUAUGUUUCGUGUGCAGGUGGACAUGAGGAUCACCCAUGUAUAUGUUCAAGACAGAAGGAGACAGAUGAA
apparent Kd [3]: 0.0592 µM | apparent Kd [4]: 0.0384 µM

UCAUUUUCAGAAGGAUAUUUACCAGGCCAAGGUAAAGAAGGUCUAUGGGUCACUUCCUUGAUACAUGAGGAUCACCCAUGUGAA
apparent Kd [3]: 0.292 µM | apparent Kd [4]: 0.429 µM

UCCUCGCACGAGAAGGCAAGCCGAGAAACACCUUGAGGAUAUCGUCGACAGACCACCGGGACAUGAGGAUCACCCAUGUGGGCC
apparent Kd [3]: 0.0752 µM | apparent Kd [4]: 0.049 µM

GACAACCACAUGAGGAUCACCCAUGUUUACAUACACAAGGGAAGAAGGGAACCUAAAGGAUCAAAUCAGGAUAUUCGUAUUGUA
apparent Kd [1]: 0.027 µM | apparent Kd [2]: 0.0195 µM

UCGCCAUUGACGGCCGCCACUCAAUGGUCUUCUCUGAACAUAAUUAACAUGAGGAUCACCCAUGUGAGGACCGGGUCGGUUAGAC
apparent Kd [5]: 0.0195 µM | apparent Kd [6]: 0.0323 µM

AUUAACAUGAGGAUCACCCAUGUUCUCACACGAGGACCGGUACGGCCGCCACUCGGUUUGGUAUUGGUCACUAGGCAGUUAGGAG
apparent Kd [7]: 0.0159 µM | apparent Kd [8]: 0.0176 µM

UCCAGCAACGAGAAGGUACACAUGAGGAUCACCCAUGUCCGUUGACCGUCUCCAUGGGCGAUGGGUAAGGAUAUCGGGCAGAUG
apparent Kd [1]: 0.0689 µM | apparent Kd [2]: 0.0494 µM

GCUCUAAGGGAGAAGGUCAUGUCGCAUCUUAGCGUUCACAUGAGGAUCACCCAUGUUAACUGUGUGAAGGAUAUCCUAGGCUGU
apparent Kd [1]: 0.358 µM | apparent Kd [2]: 0.125 µM

UGUUGGGAAACAGGAUAUGAGCUUAAAGCACAAGGGAUUCGCACAUGAGGAUCACCCAUGUAACGUCAGAAGGGUUUGUUUGUA
apparent Kd [3]: 0.0512 µM | apparent Kd [4]: 0.0422 µM

CAUGGAUAAGGAUAUACAUGAGGAUCACCCAUGUAUAGAAGGAUACAAAGAUAAGAAUGUAGAAGGUAUUGGUU
apparent Kd [3]: 0.00975 µM | apparent Kd [4]: 0.00844 µM

CGGGCACAUGAGGAUCACCCAUGUAAGGAUAUGAACAGUUUUCACAGAGUUUCACUAUUCAGAAGGUACGUUUC
apparent Kd [3]: 0.0242 µM | apparent Kd [4]: 0.0208 µM

UCGCUAUUGUCGGCCGCCACUACUGCAGGGAAACAAAUAUAACCACAUGAGGAUCACCCAUGUCUUAGGACCGGGACACCCAUCU
apparent Kd [7]: 0.0983 µM | apparent Kd [8]: 0.0807 µM

UUAAAGGCACCUCAUGGGACUAUAAACCCGCGAGGACCGGUACGGCCGCCACUCGAAUAUCAACAUGAGGAUCACCCAUGUGGUU
apparent Kd [5]: 0.0218 µM | apparent Kd [6]: 0.0485 µM

AGGCACCAGAGAGGAUAUUAGGACAGCGAACAUGAGGAUCACCCAUGUAUGUUUGUUAGGCGAGCUAAGAAGGCUCCACGGGUU
apparent Kd [3]: 0.0069 µM | apparent Kd [4]: 0.00673 µM

UAGACAAAACAGAAGGAAUGAAGUAGAACAACAAUAGGAUAUGUAUAAAAGUAUACAUGAGGAUCACCCAUGUUACCAACAUGA
apparent Kd [1]: 0.0114 µM | apparent Kd [2]: 0.00934 µM

ACAUGAGGAUCACCCAUGUUUUAUUCGAACUGGAAAUGACGUCAGGAUAUCACAAAUAGCAGCAAUGAGAAGGGACUAUAUAUG
apparent Kd [1]: 0.0116 µM | apparent Kd [2]: 0.00879 µM

ACCCAACAUGAGGAUCACCCAUGUGCAUGCCUCGGAGGAUAUGACCUCAUUCAUCUUUGAUCAGAAGGCCGAUCGC
apparent Kd [1]: 0.113 µM | apparent Kd [2]: 0.026 µM

AAUGAAAAGCAGAAGGCCUUAGCAAGUCGUAGAGGAGGAUAUGCGUACGCGGGUUGGCCAACAUGAGGAUCACCCAUGUCACCA
apparent Kd [3]: 0.0225 µM | apparent Kd [4]: 0.0263 µM

AAGCGUUCAGGAUAUACAUGAGGAUCACCCAUGUAAUGGAUGCUGCAUUACCGGGCGAGUAGAAGGGAAACGUC
apparent Kd [3]: 0.00609 µM | apparent Kd [4]: 0.00624 µM

CGUAUAGCAGGAUAUUGCAGCCGGCACAUGAGGAUCACCCAUGUCGAUGGUCCGCCAUAGCAAGAAGGGCUAGUAG
apparent Kd [3]: 0.0857 µM | apparent Kd [4]: 0.0571 µM

AGGUGUCCAGGAGGAUAUGAUUGCAACACGCCCUCAGAAGGCCUUAUAUACAAAGCAUACAUGAGGAUCACCCAUGUAAUUGGA
apparent Kd [1]: 0.00874 µM | apparent Kd [2]: 0.00911 µM

UGGAGAUAGACGGCCGCCACUAACAUGAGGAUCACCCAUGUCGUCACGAAUGGAUGGCCCUAGAAUAGGACCGGGUCCGGAUUCA
apparent Kd [5]: 0.0336 µM | apparent Kd [6]: 0.0348 µM

AUAAAUAAUUCAGGAUAUUGCGAUCAAACAACAUGAGGAUCACCCAUGUCCGUAAACACAACAAGCAAGAAGGGAAAGAAUCAA
apparent Kd [1]: 0.0246 µM | apparent Kd [2]: 0.0146 µM

UGCCUAUACCGAGGAUAUUACGUCAGAUGUGUGUAAGAAGGCGGGUUCCGAUCAACAUGAGGAUCACCCAUGUAUCUUUACGGC
apparent Kd [1]: 0.0245 µM | apparent Kd [2]: 0.00872 µM

GACAUGAGGAUCACCCAUGUAUGUGGGACUGCGCAUUGAUACUAGGAUAUCUGCCCAGACGUGUGAGAGAAGGAGUACGGUAAA
apparent Kd [1]: 0.0747 µM | apparent Kd [2]: 0.056 µM

AAACAGAGCAGAGGAUAUAUGAUAUGCCGAACAUGAGGAUCACCCAUGUCUUCGCGUAGCGCCCCAUAGAAGGCUGAUAGCAAC
apparent Kd [1]: 0.0166 µM | apparent Kd [2]: 0.014 µM

CAGAGUUCCUAAGGAUAUUGCUGGUCCGCAGUUCAAGAAGGUAGGUAUAAAAUGCUUAAACAUGAGGAUCACCCAUGUCAAGCC
apparent Kd [1]: 0.00675 µM | apparent Kd [2]: 0.00608 µM

UUACGGCAAGGAUAUACAUGAGGAUCACCCAUGUACUCUUUAUAAAUUAGUCAGCAUGGUAGAAGGUGCCGCUA
apparent Kd [3]: 0.00904 µM | apparent Kd [4]: 0.011 µM

AAACAUGCGUGAGAGGAUAUGUCAUUAAUAACAUGAGGAUCACCCAUGUUCGAUGAUUGAAAUAAACAGAAGGCUCCGGUCUGUAA
apparent Kd [1]: 0.027 µM | apparent Kd [2]: 0.0187 µM

CGUCCACAUGAGGAUCACCCAUGUACACGCGAUCAAGGAUAUCGCGAUAACACAAUAGUGCGAGAAGGUGAUGUAC
apparent Kd [1]: 0.148 µM | apparent Kd [2]: 0.0796 µM

CUCAAGUAAGGAUAUAUUCACGCUCGUAAUUAGUGUCGCGCAUAGAAGGUACAUGAGGAUCACCCAUGUCAUGU
apparent Kd [4]: 0.0184 µM

CUAGUGUGAGGAUAUGAGUCAACCUUUUAGUUCUAAGGAGAUCAGAAGGCACAUGAGGAUCACCCAUGUCAGAA
apparent Kd [3]: 0.0334 µM | apparent Kd [4]: 0.084 µM

AUUACAGACUACGGCGAUACAUGAGGAUCACCCAUGUCGAGUUAGGAUAUGCAACAAUACGGCCUGCAGAAGGAACCAAGAGGG
apparent Kd [3]: 0.0352 µM | apparent Kd [4]: 0.0323 µM

AUACGAGCCAAGAAGGAGGGAGAUCCUGCAGUCCUAGGAUAUUGGCCACAAUCGGCGGACGACAUGAGGAUCACCCAUGUCCCG
apparent Kd [1]: 0.0418 µM | apparent Kd [2]: 0.016 µM

AUUCGCCGAGGAUAUAAGUCGUUUGACAUGAGGAUCACCCAUGUUGUCAGUGGAAAUCGUUUAGAAGGCGGCCUCC
apparent Kd [3]: 0.0189 µM | apparent Kd [4]: 0.0134 µM

ACCCUGUGAGGAUAUUAUUAGCUCGGCCAUAAUAAGGAUAGUAAGAAGGCACAUGAGGAUCACCCAUGUAUCCU
apparent Kd [3]: 0.0218 µM | apparent Kd [4]: 0.0192 µM

UCGGCUUCCCAAGGAUAUGAGGUGCUUAUCGACAUGAGGAUCACCCAUGUAAAACUAGCUGCCAUUCAGAAGGUGGACACGCGC
apparent Kd [1]: 0.017 µM | apparent Kd [2]: 0.00778 µM

CUGUUACAUGAGGAUCACCCAUGUGAGCGGUUGCUAGGAUAUCGCCAUUGGUGGUUCGGACGAGAAGGAGCUAAAA
apparent Kd [1]: 0.15 µM | apparent Kd [2]: 0.0672 µM

AACAUGAGGAUCACCCAUGUACACUCAAUUCGGUAUCGCUGCAAGGAUAUUCGCGUUGGAUACAUGAAGAAGGUGCCCGUACCG
apparent Kd [1]: 0.092 µM | apparent Kd [2]: 0.0125 µM

GUGACACAUGAGGAUCACCCAUGUCAGGAUAUAGGUCAGCAAAGUAACCAUGACGAGACUAGAAGGGACGCGUG
apparent Kd [3]: 0.0305 µM | apparent Kd [4]: 0.0225 µM

UAGACUCAGUAGAAGGAUGAUAUUACGAUAUAACGUGACAUGAGGAUCACCCAUGUCUUCUGGUCAUAGGAUAUACGCGAAAUG
apparent Kd [1]: 0.0456 µM | apparent Kd [2]: 0.0213 µM

AAAGCAGUAGGAUAUACAGUCAUCCGACAGAUAGCGUAAAGACAUGAGGAUCACCCAUGUAGAAGGACUGUAAA
apparent Kd [3]: 0.00635 µM | apparent Kd [4]: 0.00628 µM

AUACGGCGGUAAAAUCAGAGAGUAAAAGAUACCAGCAAUAAUAAAUGCCCUUGGCAGCUUCUGACAUGAGGAUCACCCAUGUAAA
apparent Kd (designed as: OFF switch for theophylline, no ligand): 0.0153 µM | apparent Kd (ligand present: theophylline, designed as: OFF switch for theophylline): 0.0291 µM
